Cytotoxicity data for 99 compounds are collected here from ChEMBL document CHEMBL4513216, “Probing the Open Global Health Chemical Diversity Library for Multistage-Active Starting Points for Next-Generation Antimalarials” (ACS Infect Dis, 2020).

A short description of this data set: Toxicity liver stage against HepG2, at 10uM. More on the design: test concentration 10 uM, cell line HepG2-A16-CD81EGFP. The conditions noted are these: human, HepG2-A16-CD81EGFP cells; read-out: INHIBITION
Format: cell-based. An outline of the steps: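 Uninfected HepG2-A16-CD81EGFP cells, 3 × 10^3 per well, 1536-well, plated on prespotted compound at 10 μM final, parasite-free screening media added to match infected plates; puromycin 10 μM positive, DMSO 0.5% negative; run in parallel with 48 h PbLuc assay at 37 °C, 5% CO2; viability by CellTiter-Glo luminescence, normalized to controls.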
`CNC(=O)c1nc(COc2ccc3c(c2)OCO3)no1`: the cytotoxicity at 10 µM amounted to 2.03%.

Consider `Cn1nc(C(=O)NCc2ccc(Cl)cc2)c2c1CCS(=O)(=O)C2`, for which the cytotoxicity at 10 µM is 5.01%.

Consider `Cc1nc(N2CCC(C)CC2)ncc1-c1cc(O)nc(N2CCCC2)n1`, for which the cytotoxicity at 10 µM turned out to be 9.82%.

As for `Cn1nc(C(=O)NC2CCCCC2)cc1NC(=O)C1CC1`, the cytotoxicity at 10 µM was -3.97%.

As to `Cc1nn(C)c(C)c1CN(C)S(=O)(=O)c1c(C)n[nH]c1C`, the cytotoxicity at 10 µM was -2.32%.

As to `Cn1ccnc1C(O)c1ccccc1N1CCN(Cc2ccsc2)CC1` (centres undefined), the cytotoxicity at 10 µM stood at 3.19%.

`NCc1cnn(-c2ccccc2C(=O)NCc2ccccn2)c1`: the cytotoxicity at 10 µM was -19.9%.

For `O=C(NC1CC1)C1CCc2nnc(C3CC3)n21` (centres undefined), the cytotoxicity at 10 µM came out at 11.2%.

Consider `CC(C)(C)C(=O)N1CCC2(CNS(=O)(=O)c3cnccc3O2)C1` (centres undefined), for which the cytotoxicity at 10 µM stood at 10.2%.

As to `O=C(c1c[nH]nn1)N1CCCC1C1CCCCC1` (centres undefined), the cytotoxicity at 10 µM turned out to be 3.81%.

For the compound `Cc1cc(C)cc(OCCNC(=O)C(C)Sc2nncn2C)c1` (centres undefined), the cytotoxicity at 10 µM was -46.3%.

Take `CCc1ccc2c(c1)C(CCNC(=O)Cc1ccc(F)cc1)C(=O)N2` (centres undefined): the cytotoxicity at 10 µM was -44.3%.

In the case of `CS(=O)(=O)CCC(=O)Nc1nccn1Cc1ccccc1Cl`, the cytotoxicity at 10 µM was -5.98%.

In the case of `Cn1cc(NC(=O)c2cccc(-n3cnnn3)c2)cn1`, the cytotoxicity at 10 µM came out at 5.39%.

As to `CC(NCCn1cccn1)c1cc(F)ccc1F` (centres undefined), the cytotoxicity at 10 µM is 6.33%.

In the case of `O=C(NCC1CCCN1Cc1ccccc1)NCC1(O)CCC1` (centres undefined), the cytotoxicity at 10 µM is -9.17%.

For `N#CC1COCCN1C(=O)c1ccc2cc[nH]c2c1` (centres undefined), the cytotoxicity at 10 µM was 7.75%.

As for `CC(C)(NCCCOc1ccc(C#N)cc1)c1nccs1`, the cytotoxicity at 10 µM is -0.476%.

Regarding `CCOc1nnc(CN2CCN(CCOC)CC2)s1`, the cytotoxicity at 10 µM was -12.1%.

Consider `CCc1ccc(N2CCC(NS(=O)(=O)N(CC)CC)CC2)cc1`, for which the cytotoxicity at 10 µM stood at 0.243%.

Turning to `Cc1noc(C)c1CN(C)C(=O)NC(C)Cc1ccco1` (centres undefined), the cytotoxicity at 10 µM stood at 11.3%.

For the compound `CC1COCCN1C(=O)c1cnccn1` (centres undefined), the cytotoxicity at 10 µM is -4.36%.

`CCc1nsc(N2CCCN(C(=O)COc3ccccc3)CC2)n1`: the cytotoxicity at 10 µM is -1.74%.

As to `CC(=O)c1cccc(NC(=O)CN2CCCC(C3OCCO3)C2)c1` (centres undefined), the cytotoxicity at 10 µM is -3.28%.

For `CN(CC(=O)Nc1cccnc1)CC1CCCN1c1cccnn1` (centres undefined), the cytotoxicity at 10 µM is 2.66%.

Regarding `CN(C1CCc2ccccc2C1)S(C)(=O)=O` (centres undefined), the cytotoxicity at 10 µM is -3.78%.

In the case of `CCOCCOC(C)C(=O)NCc1cn2cc(Cl)ccc2n1` (centres undefined), the cytotoxicity at 10 µM was 8.82%.

In the case of `Cc1ncsc1C(=O)N1CCN(CCC(C)C)CC1`, the cytotoxicity at 10 µM is 9.34%.

Take `Cc1cccc(CC(=O)N2CCOCC2c2c(C)n[nH]c2C)c1` (centres undefined): the cytotoxicity at 10 µM stood at 9.18%.

Turning to `CC(C)(C)Cc1nnc(NCc2ccsc2)o1`, the cytotoxicity at 10 µM is -5.36%.

With `CCCc1cc(N2CCCC2Cn2nc(C)nc2C)n2ncnc2n1` (centres undefined), the cytotoxicity at 10 µM is -0.82%.

For the compound `O=C(Nc1ccc(CC(=O)N2CCSCC2)cc1)NC1CC1`, the cytotoxicity at 10 µM was -2.42%.

Turning to `CC(C)c1ccc(CCC(=O)N(C)C2CCN(C)C2=O)cc1` (centres undefined), the cytotoxicity at 10 µM is -7.79%.

`Cn1cc(Br)cc(NC(=O)Cc2cccs2)c1=O`: the cytotoxicity at 10 µM came to 2.14%.

On to `O=C(NCCNc1cnccn1)c1scnc1Cl`, for which the cytotoxicity at 10 µM is 8.11%.

`COc1cccc(OCC(=O)N(C)c2cccnc2)c1`: the cytotoxicity at 10 µM is -2.66%.

For the compound `CN(CC(F)(F)F)C(=O)CNC(=O)N1CCCC(N(C)C)C1` (centres undefined), the cytotoxicity at 10 µM is -7.91%.

As to `Cc1cc(C(N)=O)c2c(Br)cccc2n1`, the cytotoxicity at 10 µM was 1.09%.

With `COC(=O)CN(C)Cc1cc(Br)cs1`, the cytotoxicity at 10 µM is -2.45%.

For `Cc1nc(NC(=O)OC(C)(C)C)sc1C#N`, the cytotoxicity at 10 µM is -10%.

On to `COc1cccc(C(O)CN2CCN(C(=O)c3ccsc3)CC2)c1` (centres undefined), for which the cytotoxicity at 10 µM is -48.1%.

`N#CCCCN1CCCC1Cc1ccccc1` (centres undefined): the cytotoxicity at 10 µM is -45.4%.

`O=C(CCc1ccc(F)cc1)NCc1ccnc(NC2CC2)c1`: the cytotoxicity at 10 µM was -8.78%.

Turning to `CC1CN(Cc2cccc(C#N)c2)CCN1c1ccc2nncn2n1` (centres undefined), the cytotoxicity at 10 µM was found to be 9.56%.

Turning to `CNC(=O)c1cnc(/C=C/c2cc(OC)c(OC)c(OC)c2)s1`, the cytotoxicity at 10 µM was -15.5%.

For `CN(Cc1ccc(C#N)cc1)Cc1noc(C(C)(C)C)n1`, the cytotoxicity at 10 µM was -2.09%.

Consider `Cc1cnn(CC(C)NCc2nc(-c3ccco3)no2)c1` (centres undefined), for which the cytotoxicity at 10 µM is -16%.

Consider `O=C(c1cccs1)N1CCc2ncnc(C3CCOC3)c2CC1` (centres undefined), for which the cytotoxicity at 10 µM was -85.4%.

For `CSc1ccc(C(C(=O)O)N2CCC(CO)CC2)cc1` (centres undefined), the cytotoxicity at 10 µM was 3.68%.

Turning to `Cc1c[nH]c(CN2CCCCC2CCn2ccnc2C)c(C)c1=O` (centres undefined), the cytotoxicity at 10 µM is 0.585%.

`Cc1cccc(C)c1Oc1ncccc1CNC(=O)C1COC(=O)N1` (centres undefined): the cytotoxicity at 10 µM is -4.65%.

As for `O[C@@H]1CN(CC2CC2)CC[C@H]1N1CCN(c2ccccc2F)CC1`, the cytotoxicity at 10 µM is -50.3%.

Regarding `CC1(C)CNC(=O)c2nc(CCN3CCC(O)CC3)[nH]c2C1`, the cytotoxicity at 10 µM is -10.4%.

As for `Cc1ccc(F)c(NC(=O)CCC(=O)N(C)Cc2nc(C)c[nH]2)c1`, the cytotoxicity at 10 µM came out at 7.05%.

Regarding `CNc1nc(N2CCN(Cc3ccsc3)C(CCO)C2)nc2c1CCC2` (centres undefined), the cytotoxicity at 10 µM was 3.96%.

Take `CC1(C)CC(C(=O)N2CCC3(CCC(=O)N(C4CC4)C3)CC2)CCO1` (centres undefined): the cytotoxicity at 10 µM is 0.868%.

As for `CN(C)c1ncc(CNC2CC(=O)N(CCc3cccc(Cl)c3)C2)s1` (centres undefined), the cytotoxicity at 10 µM is -132%.

For the compound `Cc1cnc(-n2cnnc2)c(-c2cccc3c2CCNC3)c1`, the cytotoxicity at 10 µM was determined as 17.7%.

`CN(C)c1cnn(CC(=O)N2CCN(c3ccccc3)CC2)c(=O)c1`: the cytotoxicity at 10 µM was -13.8%.

Regarding `CCc1nn(C)c(Cl)c1CN1CCCC2(CC1)CN(C)C(=O)O2` (centres undefined), the cytotoxicity at 10 µM is 5.63%.

As to `CCc1nc(N2CCN(c3ncccc3C#N)CC2)c2cnn(C)c2n1`, the cytotoxicity at 10 µM is 10.8%.

For `Cc1nc(C2CCCNC2)cc(N2CCc3nc(N)sc3C2)n1` (centres undefined), the cytotoxicity at 10 µM is -47.4%.

On to `CCCN1CCN(Cc2cccc(OC)c2)[C@H]2CS(=O)(=O)C[C@H]21`, for which the cytotoxicity at 10 µM was -8.15%.

As for `CC[C@H](Nc1nc(C(C)C)nc2c1cnn2C)c1ccccc1`, the cytotoxicity at 10 µM is -47.5%.

`CSCc1noc(CNC(=O)C2CCN(C3CCCCC3)CC2)n1`: the cytotoxicity at 10 µM was 8.45%.

As to `Cc1c[nH]c(C(=O)N2CCn3nc(C(=O)NC4CC4)cc3C2)n1`, the cytotoxicity at 10 µM is -2.66%.

Take `CCCC1(NC(=O)C(c2ccc(F)cc2)N(C)C)CC1` (centres undefined): the cytotoxicity at 10 µM was -37.1%.

Regarding `Cc1cc(C(F)(F)F)cc(N2C[C@@H](CN3CCOCC3)[C@@H](CO)C2)n1`, the cytotoxicity at 10 µM was -6.02%.

`CCc1noc(CN(CC)C(=O)C2CC(=O)N(Cc3ccncc3)C2)n1` (centres undefined): the cytotoxicity at 10 µM turned out to be 18.2%.

Turning to `c1ccc2c(CC3CN(Cc4nccs4)CCO3)cccc2c1` (centres undefined), the cytotoxicity at 10 µM is 1.31%.

On to `CCOCCC(=O)N1CCc2cccc(S(=O)(=O)N3CCOCC3)c2C1`, for which the cytotoxicity at 10 µM is -7.41%.

As for `CCOCc1nc2c(c(NC(CC)c3cccnc3)n1)CCNCC2` (centres undefined), the cytotoxicity at 10 µM was -4.28%.

For the compound `Cn1cccc1C(=O)N1CCC2(CCCN(CC3CCC3)C2=O)C1` (centres undefined), the cytotoxicity at 10 µM was -2.6%.

For the compound `COc1ccc(-n2ncc(C(C)NC3CCSCC3)c2C)cc1` (centres undefined), the cytotoxicity at 10 µM was -4.57%.

Regarding `CCN(CC)C(=O)[C@@H]1C[C@@H](n2cc(-c3cccc(OC)c3)nn2)CN1`, the cytotoxicity at 10 µM was -5.98%.

As for `Cc1ccc(-c2ncc(C(=O)N3CCCC(CCN)C3)c(O)n2)cc1` (centres undefined), the cytotoxicity at 10 µM was -7.98%.

As to `Cc1nccc(-c2cccc(NCC(=O)N3CCCC(C)C3)c2)n1` (centres undefined), the cytotoxicity at 10 µM was -6.27%.

On to `CC(=O)Nc1nc(C(=O)N2CCCC(n3nc(C)nc3C)C2)cs1` (centres undefined), for which the cytotoxicity at 10 µM is -2.06%.

For `CCc1nc(CN2CCCN(C(=O)c3ccco3)CC2)cs1`, the cytotoxicity at 10 µM came out at 5.03%.

As to `CCn1cc(NC(=O)C2CCN(Cc3nc(C(C)C)no3)CC2)cn1`, the cytotoxicity at 10 µM turned out to be 0.449%.

`COC(=O)CCc1c(C)nc2cc(O)nn2c1C`: the cytotoxicity at 10 µM was -7.18%.

With `CCN(C(=O)Nc1cccnc1OC)C1CC1`, the cytotoxicity at 10 µM is -9.11%.

Take `CC(C)n1ncc2cc(NC(=O)N3CCC(N4CCCC4)C3)cnc21` (centres undefined): the cytotoxicity at 10 µM is -8.58%.

For the compound `CN(Cc1nc(C2CC2)no1)C1CCCN(c2cccnn2)C1` (centres undefined), the cytotoxicity at 10 µM was -6.62%.

For `CC(C)CCC(=O)NC(C)c1nnc2n1CCCCC2` (centres undefined), the cytotoxicity at 10 µM is -7.76%.

As to `Cc1nc(CN2CCCC2c2ccsc2)nc2ccccc12` (centres undefined), the cytotoxicity at 10 µM is 0.89%.

Take `COCCC(=O)N1CCc2c(CNc3ncccn3)cncc2C1`: the cytotoxicity at 10 µM came to 9.05%.

Regarding `CCC(CN1CCCC1)NC(=O)C1(c2cccc(F)c2)CC1` (centres undefined), the cytotoxicity at 10 µM is -5.72%.

For the compound `OCC1CCC2(CC1)CN(Cc1ccccc1F)Cc1ccccc1O2` (centres undefined), the cytotoxicity at 10 µM came to 3.68%.

In the case of `Cc1cccc(CN(Cc2ccc(C)o2)C2CC(C)(C)NC(C)(C)C2)n1`, the cytotoxicity at 10 µM was -2.42%.

Regarding `CN(C)C(=O)[C@H]1C[C@H]2OCC[C@H]2N(Cc2ccc(F)cc2)C1`, the cytotoxicity at 10 µM is -76.1%.

With `Cc1cccc(CN2CCc3ncnc(-c4ccsc4)c3CC2)n1`, the cytotoxicity at 10 µM was -78.2%.

On to `O=C(NC1CCC1)[C@@H]1CCO[C@@H]2CCN(CCc3ccccc3)C[C@H]21`, for which the cytotoxicity at 10 µM was -7.24%.

Take `O=C(NCc1ccccc1)c1nc2c(o1)CN(C(=O)c1cccnc1)C2`: the cytotoxicity at 10 µM is -76.9%.

Regarding `O=C(N1CCOCC1)[C@@]12CCO[C@@H]1CCN(CC1CCCC1)C2`, the cytotoxicity at 10 µM is -0.385%.

For `CCOCC1CN(Cc2cnn(C)c2)Cc2c1cnn2CC` (centres undefined), the cytotoxicity at 10 µM is -83.4%.

For the compound `Cn1ncc2c1CN(Cc1cccnc1)CC2COCC1CC1` (centres undefined), the cytotoxicity at 10 µM was -10.7%.

On to `COCCN1CCOCC2(C1)CN(C(=O)c1conc1C)CCO2` (centres undefined), for which the cytotoxicity at 10 µM is 7.1%.

In the case of `CN(C)c1ccc(CN2C[C@@H]3CC[C@H]2CN(C2CCOCC2)C3)cn1`, the cytotoxicity at 10 µM is -3.62%.
